Screening data (PubChem BioAssay)
SKN-1 inh: C. elegans SKN-1 inhibition. C. elegans VP596 Pgst-4::GFP/RFP ratio, acrylamide-induced, 24 h. inhibition, % at 21.8 µM. 360,000 tested, 0.49% active;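 active = interference check ratio from 0.5 to 1.5 plus GFP to RFP signal ratio inhibition reaching or exceeding a fixed threshold, cut at about 30% in these data, passing the limit was not always enough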
DNMT1 block: inhibitors of human DNMT1; P26358; DNMT1 molecular beacon, Hinp1I cleavage, fluorescence; inhibition (reported as % activation of signal), % at 10 µM; 360,000 tested, 0.83% active; AID 588458; in the data active = inhibition above about 50%
CSN deneddyl inh: inhibitors of human CSN-mediated cullin deneddylation | Purified CSN, SCF-Nedd8-OG deneddylation, fluorescence polarization | Q92905 | inhibition, % at 12.5 µM | 360,000 tested, 0.38% active;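 active = pattern-corrected inhibition above about 35%, with an unprinted fluorescence ratio check between 0.5 and 1.5, limit read from the data, passing the limit was not always enough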;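 also: 0% = enzyme with substrate and 100% = substrate without enzyme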
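Assay system: Purified human Csn5 enzyme expressed in HEK293T cells | Amount: Enzyme 0.24 nM | Measured by: Fluorescence polarization readout | Medium: Tris/NaCl/DTT buffer, pH 7.5 | Compound dosing: One concentration, 12.5 µM, 0.25% DMSO | Times: 90 min incubation of compound, enzyme and substrate at room temperature | Control set: no-enzyme wells high, enzyme-with-substrate wells low | Read-out: % inhibition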
SUMO1-SIM PPI: alters human SUMO1 binding to SIM partners | inhibition, % at 20 µM | 360,000 tested, 0.33% active | P63165 | SUMO1 binding to a labelled peptide, TR-FRET, 1 h; in the data active = inhibition above about 37%
Target sequence (P63165 whole entry, looked up): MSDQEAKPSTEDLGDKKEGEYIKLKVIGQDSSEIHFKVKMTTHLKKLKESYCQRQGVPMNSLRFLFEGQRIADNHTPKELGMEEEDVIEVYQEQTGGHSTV
MT1-MMP act inh: inhibitors of human MT1-MMP activation. HT1080 RFP-PRO-GFP cells, GFP/RFP ratio fluorescence, overnight; percent of plate control window, DMSO zero. 360,000 tested, 0.061% active. GFP/RFP ratio change, % at 20 µM;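 active = GFP/RFP ratio change of at least 30% with cell ATP level not reduced by more than half and red fluorescence within 50% of control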
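Compound: 20 µM single dose, 1% DMSO / System: HT1080 RFP-PRO-GFP cells / Controls: DMSO and RFP-L50D-GFP cell wells / Read-out basis: GFP/RFP fluorescence ratio / Schedule: overnight compound exposure at 37 °C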
Rpn11 inh: inhibitors of human proteasome Rpn11; human 26S proteasome, Ub4-pepOG fluorescence polarization; 20S core pre-blocked with epoxomicin; AID 588493; O00487; 360,000 tested, 0.59% active; inhibition, % at 20 µM;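 active = inhibition at 20 µM, scaled to each plate's controls, above about 33%, limit read from the data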
Target sequence (O00487 whole entry, looked up): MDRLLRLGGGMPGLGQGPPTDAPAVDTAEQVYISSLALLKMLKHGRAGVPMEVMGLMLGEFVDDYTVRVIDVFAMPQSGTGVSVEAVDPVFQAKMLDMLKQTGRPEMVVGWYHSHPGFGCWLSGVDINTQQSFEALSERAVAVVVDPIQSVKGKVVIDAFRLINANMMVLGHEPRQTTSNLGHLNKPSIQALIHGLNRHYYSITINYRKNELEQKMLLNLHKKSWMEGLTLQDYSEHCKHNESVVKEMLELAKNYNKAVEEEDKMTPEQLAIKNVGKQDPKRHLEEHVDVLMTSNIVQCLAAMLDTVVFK
An asterisk follows results filed as active. Only some compounds are listed: those with a hit (about 2.3% of all), similar ones and a draw of the others.

For O=C(/C=C/c1ccc(NC(=O)c2ccccc2-c2ccccc2C(=O)O)cc1)c1ccccc1 the results were SKN-1 inh 13, DNMT1 block 4, CSN deneddyl inh 51*, SUMO1-SIM PPI 16 and MT1-MMP act inh -3.
Screening Cc1nnc(NC(=O)c2sc3nc(-c4cccs4)cc(C(F)(F)F)c3c2N)s1 returned SKN-1 inh 14, DNMT1 block -12, CSN deneddyl inh 106*, SUMO1-SIM PPI -4 and MT1-MMP act inh -367.
`COc1cc(-c2cc(NC=O)c3ncc(-c4ccc(C(C)=O)cc4)n3c2)ccc1O` gave SKN-1 inh -14, DNMT1 block -11, CSN deneddyl inh -2, SUMO1-SIM PPI -12, MT1-MMP act inh 5 and Rpn11 inh -1.
For COc1ccc(C(C(=O)Nc2ccc(F)cc2)N2CCN(c3cccc(C(F)(F)F)n3)CC2)cc1 (stereo unspecified) the results were SKN-1 inh -27, CSN deneddyl inh 8, SUMO1-SIM PPI -1 and MT1-MMP act inh -11.
`CC(=O)Nc1ccc(C(=O)Nc2nc(-c3cccnc3)cs2)cc1` gave SKN-1 inh -8, DNMT1 block -4, CSN deneddyl inh -3, SUMO1-SIM PPI 60*, MT1-MMP act inh -2 and Rpn11 inh 3.
`COc1ccccc1/C=N\NC(=O)c1c(C)nc2ccc(Cl)cn12` gave SKN-1 inh 13, DNMT1 block 2, CSN deneddyl inh -3, SUMO1-SIM PPI 0, MT1-MMP act inh -3 and Rpn11 inh 2.
`Nc1nn(-c2cccc(F)n2)cc1-c1ccc(Cl)cc1` gave SKN-1 inh 10, DNMT1 block 2, CSN deneddyl inh -8, SUMO1-SIM PPI 6, MT1-MMP act inh -3 and Rpn11 inh -3.
Screening COC(=O)c1ccc(CC2(C)C(=O)Nc3ccc(-c4cccc(C(F)(F)F)c4)cc32)o1 (stereo unspecified) returned SKN-1 inh 39*, DNMT1 block 0, CSN deneddyl inh 5, SUMO1-SIM PPI 2, MT1-MMP act inh 3 and Rpn11 inh 1.
For COc1cc(N2CCCC2)c(OC)cc1/C=C(/C#N)c1cccc(F)c1 the results were SKN-1 inh 2, DNMT1 block 6, CSN deneddyl inh 54*, SUMO1-SIM PPI -30 and MT1-MMP act inh -340.
NC(=O)c1ccccc1NC(=O)c1ccc2ccccc2c1 was read as SKN-1 inh 2, DNMT1 block -3, CSN deneddyl inh -2, SUMO1-SIM PPI -2, MT1-MMP act inh 9 and Rpn11 inh 2.
Screening O=C(Nc1nc(-c2cc(F)ccc2F)cs1)c1ccccn1 returned SKN-1 inh 38*, DNMT1 block 29, CSN deneddyl inh 3, SUMO1-SIM PPI 5, MT1-MMP act inh 2 and Rpn11 inh 6.
`Cc1cccc(C)c1NC(=O)C1(C)CN(S(C)(=O)=O)CC(=O)N1CCc1ccc(O)cc1` (stereo unspecified) gave SKN-1 inh -10, CSN deneddyl inh 8, SUMO1-SIM PPI 0 and MT1-MMP act inh 5.
`CCN1/C(=C/c2ccc3ccccc3[n+]2CC)C=Cc2ccccc21` gave SKN-1 inh 78, DNMT1 block 40, CSN deneddyl inh 23, SUMO1-SIM PPI 19, MT1-MMP act inh 66 and Rpn11 inh 21.
Cc1cc(C(=O)N/N=C/c2ccc(-c3ccc([N+](=O)[O-])cc3Cl)o2)n[nH]1 was read as SKN-1 inh 20, DNMT1 block -4, CSN deneddyl inh 46*, SUMO1-SIM PPI 68*, MT1-MMP act inh 0 and Rpn11 inh -12.
OC1c2c(F)cccc2N=C2CCCCN21 (stereo unspecified) was read as SKN-1 inh 1, DNMT1 block 4, CSN deneddyl inh 3, SUMO1-SIM PPI 9, MT1-MMP act inh 1 and Rpn11 inh -2.
Cc1[nH]c2ccccc2c1SCc1ccccc1 was read as SKN-1 inh 40*, DNMT1 block -10, CSN deneddyl inh -1, SUMO1-SIM PPI 15, MT1-MMP act inh 0 and Rpn11 inh 6.
CC(C)CCNC(=O)c1cnn2c(C(F)(F)F)cc(-c3ccco3)nc12 was read as SKN-1 inh 44*, DNMT1 block -4, CSN deneddyl inh 6, SUMO1-SIM PPI -10, MT1-MMP act inh 1 and Rpn11 inh -2.
O=C(NCC(F)(F)F)C1C(=O)Nc2ccccc2C(=O)N1C1CCCC1 (stereo unspecified) was read as SKN-1 inh -18, CSN deneddyl inh 1, SUMO1-SIM PPI 3 and MT1-MMP act inh 0.
`O=[N+]([O-])c1ccc(CSc2nc3ccccc3o2)cc1` gave SKN-1 inh 69*, DNMT1 block -2, CSN deneddyl inh 1, SUMO1-SIM PPI -17, MT1-MMP act inh 4 and Rpn11 inh -4.
For O=Cc1c(Sc2ccccc2)nc2ccccn2c1=O the results were SKN-1 inh 14, DNMT1 block 2, CSN deneddyl inh 0, SUMO1-SIM PPI -21, MT1-MMP act inh -8 and Rpn11 inh -1.
O=C(O)COc1ccc(/C=N/NC(=O)C(O)(c2ccccc2)c2ccccc2)cc1 was read as SKN-1 inh 40*, DNMT1 block 3, CSN deneddyl inh 0, SUMO1-SIM PPI -13, MT1-MMP act inh 3 and Rpn11 inh -4.
`CCN(CCCNC(=O)CC(C(=O)N1CCc2ccccc21)n1ccnc1)c1cccc(C)c1` (stereo unspecified) gave SKN-1 inh 38*, DNMT1 block -3, CSN deneddyl inh -4, SUMO1-SIM PPI 2, MT1-MMP act inh -1 and Rpn11 inh 0.
O=c1cc(-c2ccccc2Cl)c2c([nH]1)CCC2 was read as SKN-1 inh 67*, DNMT1 block 4, CSN deneddyl inh 0, SUMO1-SIM PPI -1, MT1-MMP act inh -6 and Rpn11 inh 0.
Screening C=CC(=O)N1C/C(=C/c2ccc(F)cc2)C(=O)/C(=C\c2ccc(F)cc2)C1 returned SKN-1 inh 13, DNMT1 block 93*, CSN deneddyl inh 27, SUMO1-SIM PPI 76*, MT1-MMP act inh -1 and Rpn11 inh 30.
`COc1ccc(CN(C)C(=O)[C@H]2O[C@@H](n3ccc(N)nc3=O)[C@H](O)[C@@H]2O)cc1OC` gave SKN-1 inh 14, DNMT1 block -4, CSN deneddyl inh -3, SUMO1-SIM PPI -4, MT1-MMP act inh 4 and Rpn11 inh 2.
Screening COc1ccc(OC)c(NC(=O)Nc2nc(C(N)c3ccccc3Cl)cs2)c1 (stereo unspecified) returned SKN-1 inh 3, DNMT1 block -19, CSN deneddyl inh -2, SUMO1-SIM PPI -4, MT1-MMP act inh -1 and Rpn11 inh 5.
